Source: ChEMBL document CHEMBL3779892, “Increasing the binding affinity of VEGFR-2 inhibitors by extending their hydrophobic interaction with the active site: Design, synthesis and biological evaluation of 1-substituted-4-(4-methoxybenzyl)phthalazine derivatives” (Eur J Med Chem, 2016)

Legend:
Assay type in all cases: functional
[1] = Growth inhibition of human UACC62 cells at 10 uM after 48 hrs by sulforhodamine B assay; details: UACC-62, 48 h, read-out: GI
Procedure, shortened: (§1)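 NCI-60 panel, adherent cells grown in RPMI 1640 with 5% FBS and 2 mM L-glutamine, plated at 5000–40,000 cells/well and preincubated 24 h at 37 °C, 5% CO2. 10 µM final compound from DMSO stock, triplicate wells, 48 h. Fixed with cold TCA (10% final, 60 min, 4 °C) and stained with 0.4% SRB. Absorbance read at 515 nm; growth calculated against time-zero and control wells.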

[2] = Growth inhibition of human HOP62 cells at 10 uM after 48 hrs by sulforhodamine B assay; details: HOP-62, 48 h, read-out: GI
Procedure, shortened: (§2)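 Run at NCI on the 60-line panel. Cells grown in RPMI 1640 with 5% FBS and 2 mM L-glutamine, plated at 5000–40,000 cells/well by doubling time, and held 24 h at 37 °C before dosing. Drug (DMSO stock) given at a single final 10 µM in triplicate wells for 48 h. Adherent cells fixed with cold TCA (10% final), suspension cells with 16% TCA. SRB stain read at 515 nm. Percent growth from Tz, C and Ti.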

NCI-H460 = assay: Growth inhibition of human NCI-H460 cells at 10 uM after 48 hrs by sulforhodamine B assay; details: NCI-H460, 48 h, read-out: GI; procedure, shortened: as §2
A549 = assay: Growth inhibition of human A549 cells at 10 uM after 48 hrs by sulforhodamine B assay; details: A549, 48 h, read-out: GI; procedure, shortened: as §2
[3] = Growth inhibition of human MOLT4 cells at 10 uM after 48 hrs by sulforhodamine B assay; details: MOLT-4, 48 h, read-out: GI; procedure, shortened: as §2
NCI-H226 = assay: Growth inhibition of human NCI-H226 cells at 10 uM after 48 hrs by sulforhodamine B assay; details: NCI-H226, 48 h, read-out: GI; procedure, shortened: as §2
KM12 = assay: Growth inhibition of human KM12 cells at 10 uM after 48 hrs by sulforhodamine B assay; details: KM12, 48 h, read-out: GI; procedure, shortened: as §2
[4] = Growth inhibition of human BT549 cells at 10 uM after 48 hrs by sulforhodamine B assay; details: BT-549, 48 h, read-out: GI; procedure, shortened: as §2
[5] = Growth inhibition of human SW620 cells at 10 uM after 48 hrs by sulforhodamine B assay; details: SW-620, 48 h, read-out: GI; procedure, shortened: as §1
[6] = Growth inhibition of human OVCAR3 cells at 10 uM after 48 hrs by sulforhodamine B assay; details: OVCAR-3, 48 h, read-out: GI; procedure, shortened: as §2
ACHN = assay: Growth inhibition of human ACHN cells at 10 uM after 48 hrs by sulforhodamine B assay; details: read-out: GI; procedure, shortened: as §2
[7] = Growth inhibition of human HCT15 cells at 10 uM after 48 hrs by sulforhodamine B assay; details: HCT-15, 48 h, read-out: GI; procedure, shortened: as §2
[8] = Growth inhibition of human TK10 cells at 10 uM after 48 hrs by sulforhodamine B assay; details: TK-10, 48 h, read-out: GI; procedure, shortened: as §1
NCI-H522 = assay: Growth inhibition of human NCI-H522 cells at 10 uM after 48 hrs by sulforhodamine B assay; details: NCI-H522, 48 h, read-out: GI; procedure, shortened: as §2
M14 = assay: Growth inhibition of human M14 cells at 10 uM after 48 hrs by sulforhodamine B assay; details: M14, 48 h, read-out: GI; procedure, shortened: as §2
[9] = Growth inhibition of human UO31 cells at 10 uM after 48 hrs by sulforhodamine B assay; details: UO-31, 48 h, read-out: GI; procedure, shortened: as §1
786-0 = assay: Growth inhibition of human 786-0 cells at 10 uM after 48 hrs by sulforhodamine B assay; details: 786-0, 48 h, read-out: GI; procedure, shortened: as §2
[10] = Growth inhibition of human PC3 cells at 10 uM after 48 hrs by sulforhodamine B assay; details: PC-3, 48 h, read-out: GI; procedure, shortened: as §2
CCRF-CEM = assay: Growth inhibition of human CCRF-CEM cells at 10 uM after 48 hrs by sulforhodamine B assay; details: read-out: GI; procedure, shortened: as §2
MDA-MB-468 = assay: Growth inhibition of human MDA-MB-468 cells at 10 uM after 48 hrs by sulforhodamine B assay; details: MDA-MB-468, 48 h, read-out: GI; procedure, shortened: as §2
[11] = Growth inhibition of human Hs 578T cells at 10 uM after 48 hrs by sulforhodamine B assay; details: read-out: GI; procedure, shortened: as §2
[12] = Growth inhibition of human LOXIMVI cells at 10 uM after 48 hrs by sulforhodamine B assay; details: LOX IMVI, read-out: GI; procedure, shortened: as §2
Malme-3M = assay: Growth inhibition of human MALME-3M cells at 10 uM after 48 hrs by sulforhodamine B assay; details: read-out: GI; procedure, shortened: as §2

Row | Compound | inhibition of growth at 10 µM [1] [%] | inhibition of growth at 10 µM [2] [%] | inhibition of growth at 10 µM (NCI-H460) [%] | inhibition of growth at 10 µM (A549) [%] | inhibition of growth at 10 µM [3] [%] | inhibition of growth at 10 µM (NCI-H226) [%] | inhibition of growth at 10 µM (KM12) [%] | inhibition of growth at 10 µM [4] [%] | inhibition of growth at 10 µM [5] [%] | inhibition of growth at 10 µM [6] [%] | inhibition of growth at 10 µM (ACHN) [%] | inhibition of growth at 10 µM [7] [%] | inhibition of growth at 10 µM [8] [%] | inhibition of growth at 10 µM (NCI-H522) [%] | inhibition of growth at 10 µM (M14) [%] | inhibition of growth at 10 µM [9] [%] | inhibition of growth at 10 µM (786-0) [%] | inhibition of growth at 10 µM [10] [%] | inhibition of growth at 10 µM (CCRF-CEM) [%] | inhibition of growth at 10 µM (MDA-MB-468) [%] | further results
1 | COc1ccc(Cc2nnc(Nc3ccc(NC(=O)Nc4cccc(Cl)c4)cc3)c3ccccc23)cc1 | < 30 | < 30 | < 30 | 35 | < 30 | < 30 | < 30 | < 30 | < 30 | < 30 | 39 | < 30 | < 30 | 57 | < 30 | < 30 | 35 | 32 | 41 | < 30 | inhibition of growth at 10 µM [11]: < 30%; inhibition of growth at 10 µM [12]: < 30%; inhibition of growth at 10 µM (Malme-3M): < 30%
2 | COc1ccc(Cc2nnc(Nc3cccc(OC)c3)c3ccccc23)cc1 | < 30 | 35 | < 30 | < 30 | < 30 | 37 | < 30 | < 30 | < 30 | < 30 | < 30 | < 30 | < 30 | 63 | < 30 | 57 | < 30 | 30 | < 30 | < 30 | inhibition of growth at 10 µM [11]: < 30%; inhibition of growth at 10 µM [12]: < 30%; inhibition of growth at 10 µM (Malme-3M): < 30%
3 | COc1ccc(Cc2nnc(Nc3ccc(OC)cc3)c3ccccc23)cc1 | 34 | < 30 | < 30 | < 30 | 31 | < 30 | < 30 | < 30 | < 30 | < 30 | < 30 | < 30 | < 30 | < 30 | < 30 | 43 | < 30 | < 30 | < 30 | < 30 | inhibition of growth at 10 µM [11]: < 30%; inhibition of growth at 10 µM [12]: < 30%; inhibition of growth at 10 µM (Malme-3M): < 30%
4 | COc1ccc(Cc2nnc(Nc3ccc(NC(=O)Nc4ccc(Cl)c(C(F)(F)F)c4)cc3)c3ccccc23)cc1 | < 30 | < 30 | 36 | 48 | 50 | < 30 | 51 | < 30 | < 30 | 78 | 50 | 40 | < 30 | 68 | 40 | < 30 | 62 | 45 | 55 | 37 | inhibition of growth at 10 µM [11]: 48%; inhibition of growth at 10 µM [12]: 32%; inhibition of growth at 10 µM (Malme-3M): < 30%
5 | COc1ccc(Cc2nnc(Nc3ccc(Cl)cc3)c3ccccc23)cc1 | 60 | 40 | 45 | 40 | 48 | 34 | 30 | < 30 | < 30 | 40 | 47 | 33 | 52 | 38 | 47 | 68 | 43 | 51 | 46 | 42 | inhibition of growth at 10 µM [11]: 35%; inhibition of growth at 10 µM [12]: 58%; inhibition of growth at 10 µM (Malme-3M): < 30%
6 | COc1ccc(Cc2nnc(Nc3ccc(NC(=O)Nc4ccccc4)cc3)c3ccccc23)cc1 | < 30 | < 30 | < 30 | < 30 | 30 | < 30 | < 30 | < 30 | < 30 | < 30 | < 30 | < 30 | < 30 | 48 | < 30 | < 30 | 36 | 30 | 34 | < 30 | inhibition of growth at 10 µM [11]: 33%; inhibition of growth at 10 µM [12]: < 30%; inhibition of growth at 10 µM (Malme-3M): < 30%
7 | COc1ccc(Cc2nnc(Nc3ccc(NC(=O)Nc4cccc(OC)c4)cc3)c3ccccc23)cc1 | < 30 | < 30 | < 30 | < 30 | < 30 | < 30 | < 30 | < 30 | < 30 | < 30 | < 30 | < 30 | < 30 | < 30 | < 30 | < 30 | 42 | < 30 | < 30 | < 30 | inhibition of growth at 10 µM [11]: 50%; inhibition of growth at 10 µM [12]: < 30%; inhibition of growth at 10 µM (Malme-3M): < 30%
8 | COc1ccc(Cc2nnc(Nc3ccc(NC(=O)Nc4cccc(C(F)(F)F)c4)cc3)c3ccccc23)cc1 | < 30 | < 30 | < 30 | 35 | 37 | < 30 | 36 | < 30 | < 30 | < 30 | 41 | < 30 | < 30 | 56 | 30 | < 30 | 41 | 36 | 35 | < 30 | inhibition of growth at 10 µM [11]: 34%; inhibition of growth at 10 µM [12]: < 30%; inhibition of growth at 10 µM (Malme-3M): < 30%
